# A selection: hits, their analogues and other compounds. The true share with any hit is near 1.8%.
# Tn6 DDE FP – inhibitors of Tn6 peptide binding to fibrin DD(E), primary screen, biochemical, fluorescence polarization, human fibrin, Tn6 probe | inhibition, % at 8.3 µM | 370,000 tested, 0.21% active | Fibrin DD(E) TRITC-Tn6 fluorescence polarization displacement;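 active means inhibition above a per-campaign cutoff: mean of compounds within control limits plus 3 SD, cut at about 15% in these data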;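 further: 0% = median of all compound wells on the plate and 100% = blocking peptide control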
# DDE Tn7 FP inh – inhibitors of Tn7 peptide binding to fibrin DD(E), primary screen, biochemical, fluorescence polarization, human fibrin, Tn7 probe. FP displacement of FITC-Tn7 peptide from fibrin DD(E); 0% = median of compound wells per plate. inhibition, % at 8.3 µM. 370,000 tested, 0.13% active;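 active means inhibition above the mean of compounds falling within the control limits plus 3 SD of them, cut at about 14% in these data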;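 further: 0% = plate median of compound wells and 100% = 10 µM Aha-Tn7 peptide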
#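 Assay system: Fibrin-DD(E) protein isolated from polymerized human fibrin clots; read-out basis: percent inhibition; medium: Tris/NaCl/CaCl2 buffer, pH 7.8; signal: FP measurement; incubation: 10 min plus 3 h, room temperature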
# HTRA1 inhibitor – HTRA1 serine protease inhibitors, primary screen, biochemical, fluorescence polarization, HTS; Q92743; recombinant HTRA1, FP-rhodamine activity-based probe; inhibition, % at 5.96 µM; 340,000 tested, 0.5% active; in the data active means inhibition above about 36%;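 further: 0% = enzyme with DMSO and 100% = wells lacking enzyme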
# Target sequence (Q92743 whole entry, looked up): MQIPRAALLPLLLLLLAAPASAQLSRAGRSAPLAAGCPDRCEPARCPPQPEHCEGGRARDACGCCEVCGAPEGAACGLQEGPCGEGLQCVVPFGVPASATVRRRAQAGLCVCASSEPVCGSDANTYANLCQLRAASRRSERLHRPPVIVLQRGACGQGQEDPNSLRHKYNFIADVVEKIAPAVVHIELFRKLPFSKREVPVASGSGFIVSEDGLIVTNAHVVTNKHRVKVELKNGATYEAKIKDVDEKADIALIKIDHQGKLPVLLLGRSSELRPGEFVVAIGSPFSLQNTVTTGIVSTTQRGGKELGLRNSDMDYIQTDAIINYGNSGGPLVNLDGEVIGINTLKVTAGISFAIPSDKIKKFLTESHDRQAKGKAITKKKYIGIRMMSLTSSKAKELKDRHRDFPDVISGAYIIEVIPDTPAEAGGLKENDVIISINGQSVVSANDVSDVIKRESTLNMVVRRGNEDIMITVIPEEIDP
# TCR-CD3 inh – inhibitors of human TCR-CD3 interaction, primary screen, biochemical, fluorescence, TAMRA-labeled TCR probe; T-cell receptor (TCR); inhibition, % at 9.4 µM; 360,000 tested, 0.37% active; AID 651800, 2012;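 further: recombinant mutant TCR 2C K166C tagged with TAMRA read by polarization; 0% = receptor in buffer alone and 100% = receptor with positive control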
# SIAE primary – human SIAE inhibitors, primary screen, biochemical, fluorescence polarization, FP-Rh probe, 1536-well HTS; Sialate O-acetylesterase (Homo sapiens), Q9HAT2; 370,000 tested, 0.69% active; inhibition, % at 9.66 µM; AID 1053197, 2014; SIAE FP-Rh probe binding;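 active means inhibition above a cutoff: mean of compounds within the control limits plus 3 SD of those, cut at about 17% in these data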;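 further: 0% = plate median of compound wells and 100% = probe without SIAE protein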
# mABHD4 FP – ABHD4 inhibitors, primary screen, biochemical, fluorescence polarization, mouse | (Lyso)-N-acylphosphatidylethanolamine lipase (Mus musculus), Q8VD66 | AID 720543, 2013 | 370,000 tested, 0.54% active | inhibition, % at 8.92 µM | purified mABHD4, FP-Rh probe fluorescence polarization;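 active means inhibition exceeding the mean over every tested compound plus 3 SD, cut at about 30% in these data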;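 further: 0% = plate median of compound wells and 100% = S159A mutant with DMSO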
#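 assay system = mABHD4 protein | compound dosing = single nominal dose of 8.92 µM, 0.89% DMSO final | read-out basis = percent inhibition of probe binding, normalized to plate controls | schedule = Enzyme–compound pre-incubation 45 min, then probe 60 min, both 25 °C | detection = fluorescence polarization, excitation 525 nm, emission 598 nm, BODIPY TMR filters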
# HTRA1 conf – HTRA1 protease inhibitors, retest, confirmation, biochemical, fluorescence polarization. shares compounds with HTRA1 inhibitor. recombinant HTRA1, FP-rhodamine activity-based probe. inhibition, % at 5.96 µM. 1,600 tested, 66% active. AID 540248, 2011;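 active means mean inhibition over three repeats above a set limit taken from the earlier primary screen, cut at about 37% in these data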;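 further: 0% = HTRA1 with DMSO and 100% = wells lacking HTRA1; inhibitors block probe binding so polarization drops and inhibition rises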
# BSA TAMRA ctr – compounds interfering with TAMRA-BSA probe, counter-screen for TCR-CD3 interaction inhibitor project, biochemical, fluorescence, TAMRA-labeled BSA; shares compounds with TCR-CD3 inh; TAMRA-labeled BSA probe fluorescence counterscreen; inhibition, % at 9.4 µM; 1,200 tested, 10% active; AID 652035, 2013; in the data active means inhibition above about 23%;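 further: 0% = buffer low control and 100% = reference high control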
# TCR-CD3 inh conf – TCR-CD3 interaction inhibitors, retest, confirmation, biochemical, fluorescence, TAMRA-labeled TCR probe | 1,200 tested, 48% active | AID 652036, 2013 | inhibition, % at 9.4 µM | shares compounds with TCR-CD3 inh | TAMRA-labeled TCR probe fluorescence binding assay
# Tn6 DDE ctr – counter-screen for inhibitors of Tn6 peptide binding to fibrin DD(E); shares compounds with Tn6 DDE FP; TRITC-Tn6 fluorescence polarization displacement; 0% = median of compound wells, not DMSO; inhibition, % at 8.3 µM; 680 tested, 2% active;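 active means inhibition above the mean of test compounds lying between the control limits plus 3 SD of those, cut at about 14% in these data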;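 further: 0% = median of compound wells and 100% = wells with Aha-Tn7 blocking peptide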
# Tn6 DDE conf – inhibitors of Tn6 peptide binding to fibrin DD(E), confirmation, biochemical, fluorescence polarization, human fibrin, Tn6 probe. shares compounds with Tn6 DDE FP. FP displacement of TRITC-Tn6 peptide from DD(E); 0% = per-plate median of test wells. inhibition, % at 8.3 µM. 680 tested, 10% active. AID 720631, 2013;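 active means inhibition above the mean of compounds lying within the control limits plus 3 SD, cut at about 16% in these data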;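 further: 100% = high control wells holding a competing inhibitor peptide at 10 µM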
# mABHD4 conf – ABHD4 inhibitors, retest, confirmation, biochemical, fluorescence polarization, mouse; shares compounds with mABHD4 FP; AID 720658, 2013; 1,800 tested, 55% active; inhibition, % at 8.92 µM; purified mABHD4, FP-Rh probe fluorescence polarization;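 active means mean inhibition across replicates above the hit cutoff set in the primary screen, cut at about 30% in these data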;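 further: 0% = wild-type ABHD4 with DMSO and 100% = catalytically dead S159A mutant with DMSO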
# SIAE inh conf – human SIAE inhibitors, retest, confirmation, biochemical, fluorescence polarization, FP-Rh probe, triplicate. shares compounds with SIAE primary. SIAE FP-Rh activity-based probe. 2,300 tested, 13% active. inhibition, % at 9.66 µM. AID 1117263, 2014;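 active means mean inhibition of the replicates above the hit cutoff set in the primary screen, cut at about 17% in these data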;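 further: 0% = SIAE with DMSO and probe and 100% = probe without SIAE; inhibitors lower polarization as more probe stays unbound to SIAE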
# Active calls of the source: *; · = not tested or not shown; + = active, no number. Unless noted, no stated cut-off is given here; in the data, active means inhibition above about 19%; inactive means the rest.
SMILES,Tn6 DDE FP,DDE Tn7 FP inh,HTRA1 inhibitor,TCR-CD3 inh,SIAE primary,mABHD4 FP,HTRA1 conf,mABHD4 conf,others
O=c1c2ccccc2nc(COc2ccccc2)n1/N=C/c1cc([N+](=O)[O-])ccc1O,-1,-5,36*,23*,20*,3,47*,·,BSA TAMRA ctr=-4;TCR-CD3 inh conf=43*;SIAE inh conf=-10
Oc1oc(-c2ccccc2)nc1C=Nc1ccccc1,2,-2,0,8,0,7,·,·,
Oc1ccc(C2=Nn3c(nnc3-c3ccco3)SC2)cc1O,-1,0,44*,22*,30*,43*,34,40*,SIAE inh conf=17
COc1ccccc1C(=O)N1CCC(Oc2cccnc2)CC1,0,6,·,·,1,5,·,·,
COCCCNC1=C(Cl)C(=O)c2ccccc2C1=O,-5,1,8,7,-4,3,·,·,
Nc1ccc(O)c2c1C(=O)c1ccccc1C2=O,130*,2,88*,43*,55*,87*,96*,74*,BSA TAMRA ctr=24*;TCR-CD3 inh conf=27*;Tn6 DDE ctr=8;Tn6 DDE conf=102*;SIAE inh conf=54*
COc1cccc(/C=N/Nc2ncnc(Cl)c2N)c1O,0,-6,1,-7,-10,9,·,·,
CC(=O)NC(c1ccc2ccccc2c1)c1ccc2cccnc2c1O (stereo not drawn),-1,-2,52*,0,27*,22,68*,·,SIAE inh conf=27*
Cc1c2cc(O)c(=O)cc-2oc2cc(O)c(O)cc12,1,15*,49*,184*,56*,35*,125*,·,BSA TAMRA ctr=+;TCR-CD3 inh conf=+;SIAE inh conf=104*
CC(CN1CCC(O)CC1)c1ccccc1 (stereo not drawn),-1,0,3,-4,-6,-9,·,·,
Cc1cc(C)nc(N/N=C/c2cccc(Cl)c2)n1,1,1,4,-4,0,8,·,·,
Oc1ccc(N=Cc2ccc(OCc3ccccc3)cc2)cc1,7,3,63*,32*,45*,68*,-9,16,BSA TAMRA ctr=4;TCR-CD3 inh conf=0;SIAE inh conf=4
CCCOC(c1ccccc1)(c1ccc(C(F)(F)F)cc1)C(Oc1nc(C)cc(C)n1)C(=O)O (stereo not drawn),-6,1,7,2,2,21,·,·,
COc1cc(Sc2ccc(C)cc2)c(OC)cc1N,-6,-5,46*,-7,0,34*,44*,41*,

# Screening data deposited in PubChem by The Scripps Research Institute Molecular Screening Center.
